In ChEMBL document CHEMBL4350992, “Identification of Diketopiperazine-Containing 2-Anilinobenzamides as Potent Sirtuin 2 (SIRT2)-Selective Inhibitors Targeting the "Selectivity Pocket", Substrate-Binding Site, and NAD+-Binding Site” (J Med Chem, 2019):
Activity calls are given as the source filed them. The calls are words filed in the database; no cut-off is given here.

Experiments:
[1] = Solubility of the compound in buffer/DMSO at 100 uM; format: physicochemical
[2] = molecular target: NAD-dependent protein deacylase sirtuin-5, mitochondrial (Homo sapiens) (UniProt Q9NXA8); assay: Inhibition of human N-terminal His-tagged SIRT5 (37 to 310 residues) expressed in Escherichia coli at 100 uM using flour de lys succinyl as substrate incubated for 3 hrs measured up to 30 mins by fluorescence assay relative to control
[3] = molecular target: T1, NAD-dependent protein deacetylase sirtuin-1 (Homo sapiens) (UniProt Q96EB6); assay: Inhibition of human N-terminal His-tagged SIRT1 expressed in Escherichia coli at 100 uM using p53 (Arg-His-Lys-Lys(Ac)) (379 to 382 residues) as substrate incubated for 3 hrs measured up to 30 mins by fluorescence assay relative to control
T1 sequence (whole entry): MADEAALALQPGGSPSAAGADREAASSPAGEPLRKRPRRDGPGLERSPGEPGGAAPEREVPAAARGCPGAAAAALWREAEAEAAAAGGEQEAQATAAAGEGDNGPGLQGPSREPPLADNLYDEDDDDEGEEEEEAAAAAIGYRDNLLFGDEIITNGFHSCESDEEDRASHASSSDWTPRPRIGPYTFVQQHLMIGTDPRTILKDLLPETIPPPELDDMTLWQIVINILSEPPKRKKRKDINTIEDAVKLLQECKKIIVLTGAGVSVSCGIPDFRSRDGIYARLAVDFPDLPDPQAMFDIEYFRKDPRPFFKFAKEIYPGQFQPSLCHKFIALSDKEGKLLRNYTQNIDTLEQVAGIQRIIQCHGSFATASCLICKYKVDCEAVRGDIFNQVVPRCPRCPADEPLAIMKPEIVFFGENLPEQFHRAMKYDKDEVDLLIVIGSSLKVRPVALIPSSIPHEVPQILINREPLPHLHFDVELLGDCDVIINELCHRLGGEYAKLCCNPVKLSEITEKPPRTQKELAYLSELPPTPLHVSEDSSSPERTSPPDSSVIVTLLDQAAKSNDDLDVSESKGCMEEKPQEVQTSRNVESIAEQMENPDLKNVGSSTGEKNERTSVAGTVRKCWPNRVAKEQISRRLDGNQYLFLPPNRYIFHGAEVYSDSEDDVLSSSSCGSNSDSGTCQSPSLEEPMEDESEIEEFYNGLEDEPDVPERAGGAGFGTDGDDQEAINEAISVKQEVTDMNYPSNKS

[4] = molecular target: T2, NAD-dependent protein deacetylase sirtuin-3, mitochondrial (Homo sapiens) (UniProt Q9NTG7); assay: Inhibition of human N-terminal His-tagged SIRT3 (102 to 399 residues) expressed in Escherichia coli at 100 uM using p53 (Gln-Pro-Lys-Lys(Ac)) (317 to 320 residues) as substrate incubated for 3 hrs measured up to 30 mins by fluorescence assay relative to control
T2 sequence (whole entry): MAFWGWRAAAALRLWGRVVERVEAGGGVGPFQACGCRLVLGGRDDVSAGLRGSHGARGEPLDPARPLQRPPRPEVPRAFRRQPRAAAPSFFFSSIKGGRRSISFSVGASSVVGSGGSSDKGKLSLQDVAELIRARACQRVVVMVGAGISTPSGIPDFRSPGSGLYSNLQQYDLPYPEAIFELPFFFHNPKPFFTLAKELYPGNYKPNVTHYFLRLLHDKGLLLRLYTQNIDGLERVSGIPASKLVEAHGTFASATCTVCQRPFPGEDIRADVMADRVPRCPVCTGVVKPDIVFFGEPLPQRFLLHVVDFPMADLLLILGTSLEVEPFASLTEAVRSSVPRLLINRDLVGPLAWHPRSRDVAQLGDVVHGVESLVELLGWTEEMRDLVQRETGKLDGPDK

[5] = molecular target: T1, NAD-dependent protein deacetylase sirtuin-1 (Homo sapiens); assay: Inhibition of human N-terminal His-tagged SIRT1 expressed in Escherichia coli at 50 uM using p53 (Arg-His-Lys-Lys(Ac)) (379 to 382 residues) as substrate incubated for 3 hrs measured up to 30 mins by fluorescence assay relative to control
[6] = molecular target: T3, NAD-dependent protein deacetylase sirtuin-2 (Homo sapiens, UniProt Q8IXJ6); assay: Inhibition of human N-terminal His-tagged SIRT2 expressed in Escherichia coli using p53 (Gln-Pro-Lys-Lys(Ac)) (317 to 320 residues) as substrate incubated for 3 hrs measured up to 30 mins by fluorescence assay
T3 sequence (Q8IXJ6 whole entry): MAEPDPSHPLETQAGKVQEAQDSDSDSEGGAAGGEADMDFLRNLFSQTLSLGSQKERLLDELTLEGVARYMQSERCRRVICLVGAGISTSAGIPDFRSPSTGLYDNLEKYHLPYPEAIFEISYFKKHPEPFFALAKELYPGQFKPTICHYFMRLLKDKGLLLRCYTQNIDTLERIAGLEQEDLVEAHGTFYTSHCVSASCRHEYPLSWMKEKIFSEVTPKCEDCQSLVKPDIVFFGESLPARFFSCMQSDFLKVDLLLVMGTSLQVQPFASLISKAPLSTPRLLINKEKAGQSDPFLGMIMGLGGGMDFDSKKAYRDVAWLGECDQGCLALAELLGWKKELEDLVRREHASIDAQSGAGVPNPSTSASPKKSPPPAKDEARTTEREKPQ

[7] = molecular target: T4, NAD-dependent protein deacetylase sirtuin-2 (Homo sapiens) (UniProt Q8IXJ6); assay: Inhibition of human N-terminal His-tagged SIRT2 expressed in Escherichia coli at 1 uM using p53 (Gln-Pro-Lys-Lys(Ac)) (317 to 320 residues) as substrate incubated for 3 hrs measured up to 30 mins by fluorescence assay relative to control
T4 sequence (whole entry): T3 sequence (Q8IXJ6 whole entry)

[8] = molecular target: T2, NAD-dependent protein deacetylase sirtuin-3, mitochondrial (Homo sapiens); assay: Inhibition of human N-terminal His-tagged SIRT3 (102 to 399 residues) expressed in Escherichia coli at 50 uM using p53 (Gln-Pro-Lys-Lys(Ac)) (317 to 320 residues) as substrate incubated for 3 hrs measured up to 30 mins by fluorescence assay relative to control
[9] = molecular target: T4, NAD-dependent protein deacetylase sirtuin-2 (Homo sapiens); assay: Inhibition of human N-terminal His-tagged SIRT2 expressed in Escherichia coli at 10 uM using p53 (Gln-Pro-Lys-Lys(Ac)) (317 to 320 residues) as substrate incubated for 3 hrs measured up to 30 mins by fluorescence assay relative to control
N2a [10] = assay: Induction of neurite outgrowth in mouse Neuro2a cells assessed as differentiated cells at 2 uM measured after 48 hrs by microscopic analysis (reference value: 4.18 +/- 1.67%); format: functional
Method in brief: (§1)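 N2a cells were plated at 1×10⁴ cells/mL in DMEM with 10% FBS, then switched to DMEM with 2% FBS for differentiation. Compound was added for 24 or 48 h and morphology scored by microscopy. A cell counted as differentiated if it had ≥1 neurite longer than twice the soma diameter; ≥100 cells were counted per condition. Triplicate experiments, mean ± SD, one-way ANOVA with Dunnett's test.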

[11] = molecular target: Histone deacetylase (Homo sapiens) (UniProt Q13547+O15379+Q9UBN7+Q92769+Q9UQL6+Q8WUI4+Q9BY41+Q96DB2+P56524+Q9UKV0+Q969S8); assay: Inhibition of HDAC in human HeLa cell nuclear extract at 2.5 to 100 uM using fluor de lys as substrate by fluorescence assay; format: cell-free
[12] = molecular target: Lysine-specific demethylase 5A (Homo sapiens) (UniProt P29375); assay: Inhibition of human C-terminal FLAG-tagged KDM5A (1 to 1090 residues) expressed in baculovirus infected Sf9 insect cells at 2.5 to 100 uM using H3(1-21)K4(Me3)-GGK(Biotin)/2-OG as substrate measured after 1 hr by Alphalisa assay
N2a [13] = assay: Induction of neurite outgrowth in mouse Neuro2a cells assessed as differentiated cells at 2 uM measured after 24 hrs by microscopic analysis (reference value: 2.53 +/- 0.76%); format: functional; method in brief: as §1
[14] = molecular target: T5, NAD-dependent protein deacetylase sirtuin-1 (Homo sapiens, UniProt Q96EB6); assay: Inhibition of human N-terminal His-tagged SIRT1 expressed in Escherichia coli using p53 (Arg-His-Lys-Lys(Ac)) (379 to 382 residues) as substrate incubated for 3 hrs measured up to 30 mins by fluorescence assay
T5 sequence (Q96EB6 whole entry): T1 sequence (whole entry)

[15] = molecular target: T3, NAD-dependent protein deacetylase sirtuin-2; assay: Inhibition of human N-terminal His-tagged SIRT2 expressed in Escherichia coli using p53 (Gln-Pro-Lys-Lys(Ac)) (317 to 320 residues) as substrate incubated for 3 hrs measured up to 30 mins in presence of NAD+ by fluorescence-based Michaelis-Menten plot analysis; conditions: in the assay text read “incubated for 45 mins” for “incubated for 3 hrs”
Method in brief: (§2)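 The Fluor de Lys SIRT2 assay was run with reaction time shortened to 45 min. The acetylated substrate concentration was varied at saturating NAD⁺. Inhibitor was tested at 0, 0.1, 0.4, 0.6 and 1 µM, or at 0, 0.02, 0.06, 0.1 and 0.4 µM. Ki was derived from Michaelis–Menten and Lineweaver–Burk plots.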

[16] = molecular target: T4, NAD-dependent protein deacetylase sirtuin-2 (Homo sapiens); assay: Binding affinity to recombinant human full-length N-terminal His-tagged SIRT2 expressed in baculovirus infected Sf9 insect cells assessed as ADP ribose-compound complex formation measured after 5 mins in presence of NAD+ by MALDI-TOF analysis
Method in brief: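 Recombinant SIRT2 at 1.9 µM, 500 µM NAD⁺ and 1 mM compound were reacted for 5 min at 37°C in 40 mM sodium phosphate pH 7.0 with 240 mM NaCl, 120 mM imidazole, 0.2 mM DTT, 20% glycerol and 2% DMSO. Controls lacked compound, NAD⁺ or enzyme. Mixtures were diluted, desalted on C18 tips and analysed by MALDI-TOF in reflectron negative-ion mode with α-cyano-4-hydroxycinnamic acid matrix.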

MCF7 [17] = assay: Growth inhibition of human MCF7 cells measured after 72 hrs by AlamarBlue assay; format: functional
Method in brief: (§3)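 MCF-7 cells in DMEM with 10% FBS were seeded at 1×10³ cells/well. After 24 h at 37°C, 5% CO₂, compound in medium was added at varying concentrations for 72 h. AlamarBlue was then added for 3 h and fluorescence read (ex 540/em 590 nm). Percent growth was calculated from the readings, and GI50 from the dose response. Three independent determinations.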

[18] = molecular target: T4, NAD-dependent protein deacetylase sirtuin-2 (Homo sapiens); assay: Competitive inhibition of human N-terminal His-tagged SIRT2 expressed in Escherichia coli up to uM using varying levels of p53 (Gln-Pro-Lys-Lys(Ac)) (317 to 320 residues) as substrate incubated for 3 hrs measured up to 30 mins in presence of NAD+ by Lineweaver-burk plot analysis; conditions: in the assay text read “incubated for 45 mins” for “incubated for 3 hrs”; method in brief: as §2
MCF7 [19] = assay: Growth inhibition of human MCF7 cells at 30 uM measured after 72 hrs by AlamarBlue assay relative to control; format: functional; conditions: MCF7, 72 h, read-out: GI; method in brief: as §3
N2a [20] = assay: Induction of neurite outgrowth in mouse Neuro2a cells at 0.2 to 2 uM measured after 24 to 48 hrs by microscopic analysis; format: functional, cell-based; method in brief: as §1

NAD-dependent protein deacylase sirtuin-5, mitochondrial (Homo sapiens), sequence (Q9NXA8 37-310 limits assumed): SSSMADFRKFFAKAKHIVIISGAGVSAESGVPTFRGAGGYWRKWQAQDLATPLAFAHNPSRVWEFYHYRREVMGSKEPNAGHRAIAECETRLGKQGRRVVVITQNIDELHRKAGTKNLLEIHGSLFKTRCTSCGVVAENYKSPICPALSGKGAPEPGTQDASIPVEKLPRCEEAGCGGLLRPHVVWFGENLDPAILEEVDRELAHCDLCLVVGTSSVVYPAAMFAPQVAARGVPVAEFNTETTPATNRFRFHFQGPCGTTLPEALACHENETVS
Lysine-specific demethylase 5A (Homo sapiens), sequence (P29375 whole entry, the tested form may be a part): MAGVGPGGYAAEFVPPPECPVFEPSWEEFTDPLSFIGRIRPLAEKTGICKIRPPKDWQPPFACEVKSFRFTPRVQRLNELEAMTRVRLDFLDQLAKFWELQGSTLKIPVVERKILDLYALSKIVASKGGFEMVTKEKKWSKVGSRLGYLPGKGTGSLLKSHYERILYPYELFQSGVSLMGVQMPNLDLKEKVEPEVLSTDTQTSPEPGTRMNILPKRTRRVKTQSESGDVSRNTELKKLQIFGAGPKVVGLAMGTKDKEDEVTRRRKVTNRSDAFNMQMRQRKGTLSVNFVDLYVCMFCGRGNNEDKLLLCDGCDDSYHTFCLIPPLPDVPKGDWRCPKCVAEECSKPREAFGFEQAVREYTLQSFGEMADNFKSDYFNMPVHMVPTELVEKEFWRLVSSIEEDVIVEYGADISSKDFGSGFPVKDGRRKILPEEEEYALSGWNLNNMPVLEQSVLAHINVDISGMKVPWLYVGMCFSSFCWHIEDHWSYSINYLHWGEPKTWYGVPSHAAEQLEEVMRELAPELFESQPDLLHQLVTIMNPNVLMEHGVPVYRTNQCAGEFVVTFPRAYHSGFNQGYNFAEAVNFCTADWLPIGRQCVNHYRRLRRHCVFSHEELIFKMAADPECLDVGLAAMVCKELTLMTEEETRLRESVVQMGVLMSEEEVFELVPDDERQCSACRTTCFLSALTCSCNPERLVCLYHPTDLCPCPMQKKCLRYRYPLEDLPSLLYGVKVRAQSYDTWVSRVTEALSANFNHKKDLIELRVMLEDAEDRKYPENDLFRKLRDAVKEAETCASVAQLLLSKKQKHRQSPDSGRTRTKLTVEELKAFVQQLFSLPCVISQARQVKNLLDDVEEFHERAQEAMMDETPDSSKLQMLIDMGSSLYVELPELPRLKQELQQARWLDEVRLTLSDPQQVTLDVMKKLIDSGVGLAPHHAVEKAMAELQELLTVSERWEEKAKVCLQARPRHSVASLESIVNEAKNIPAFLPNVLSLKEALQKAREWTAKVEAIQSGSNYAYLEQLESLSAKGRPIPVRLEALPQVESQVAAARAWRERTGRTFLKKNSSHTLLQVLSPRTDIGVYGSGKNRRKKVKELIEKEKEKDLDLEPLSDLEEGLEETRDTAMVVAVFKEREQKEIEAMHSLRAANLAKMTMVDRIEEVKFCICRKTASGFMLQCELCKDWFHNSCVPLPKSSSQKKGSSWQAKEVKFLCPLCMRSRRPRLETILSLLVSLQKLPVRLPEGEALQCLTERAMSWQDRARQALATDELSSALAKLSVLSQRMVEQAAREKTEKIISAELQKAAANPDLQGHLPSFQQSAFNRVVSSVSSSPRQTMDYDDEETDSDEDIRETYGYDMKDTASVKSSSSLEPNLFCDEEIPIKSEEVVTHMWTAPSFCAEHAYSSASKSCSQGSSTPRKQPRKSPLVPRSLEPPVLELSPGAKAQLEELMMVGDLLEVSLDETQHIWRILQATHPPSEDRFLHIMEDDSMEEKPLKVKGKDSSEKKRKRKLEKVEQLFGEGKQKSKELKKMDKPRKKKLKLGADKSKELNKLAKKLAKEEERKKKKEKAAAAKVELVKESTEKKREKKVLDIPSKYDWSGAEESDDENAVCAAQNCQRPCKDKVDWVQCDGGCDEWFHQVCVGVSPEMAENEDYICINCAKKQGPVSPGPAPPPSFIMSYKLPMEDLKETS

Structure (SMILES) | inhibition [2] [%] | inhibition [3] [%] | inhibition [4] [%] | inhibition [5] [%] | IC50 [6] [µM] | inhibition [7] [%] | inhibition [9] [%] | Ki [15] [µM] | inhibition [18] | inhibition of growth at 30 µM (MCF7 [19]) [%] | other results
C[C@H](NC(=O)[C@H](CCCCNC(=O)CNC(=O)c1ccccc1Nc1cccc(OCCc2ccccc2)c1)NC(=O)OCc1ccccc1)C(N)=O | 6 | 51 | 61 |  |  |  |  |  |  |  | solubility [1]: Insoluble
Cc1cc(C)nc(SCC(=O)Nc2cccc(Nc3ccccc3C(N)=O)c2)n1 | 16 | 28 | 80 | 16 | 1.18 | 47 | 93 |  |  |  | inhibition [8]: 63%
O=C1CNC(=O)[C@H](CCCCNC(=S)CNC(=O)c2ccccc2Nc2cccc(OCCc3ccccc3)c2)N1 | 0 |  |  | 41 | 0.31 | 73 |  | 0.068 | Active | 96 | Activity (N2a [10]): 12.27%; inhibition [11]: inactive; inhibition [12]: inactive; Activity (N2a [13]): 4.54%; IC50 [14]: 77.4 µM; Activity [16]: Active; growth inhibition (GI) (MCF7 [17]): Dose-dependent effect; GI50 (MCF7 [17]; MCF7, 72 h): 11.5 µM
O=C(CNC(=O)c1ccccc1Nc1cccc(OCCc2ccccc2)c1)NCCCC[C@@H]1NC(=O)CNC1=O | 2 | 13 | 17 | 9 | 0.6 | 59 | 92 | 0.47 | Active | 40 | Activity (N2a [20]): inactive
